Laboratory results taken from ChEMBL document CHEMBL1165965, “Synthesis and structure-activity relationships of 1,2,3,4-tetrahydropyrido[2,3-b]pyrazines as potent and selective inhibitors of the anaplastic lymphoma kinase” (Bioorg Med Chem, 2010).

Legend:
[1] = molecular target: Mitogen-activated protein kinase 1 (Homo sapiens) (UniProt P28482); assay: Inhibition of ERK2 at 1 uM
Method in brief: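 Single-concentration screen using Ambit Bioscience KINOMEscan technology across a panel of 250–400 kinases. Per-kinase inhibition from this screen was summarized as S(90), the fraction of kinases inhibited by more than 90%.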

[2] = tested on: Mast/stem cell growth factor receptor Kit (Homo sapiens), P10721 [L576P]; assay: Inhibition of KIT L576P mutant at 1 uM
Chain of Mast/stem cell growth factor receptor Kit (Homo sapiens), P10721 [L576P] (P10721 whole entry L576P): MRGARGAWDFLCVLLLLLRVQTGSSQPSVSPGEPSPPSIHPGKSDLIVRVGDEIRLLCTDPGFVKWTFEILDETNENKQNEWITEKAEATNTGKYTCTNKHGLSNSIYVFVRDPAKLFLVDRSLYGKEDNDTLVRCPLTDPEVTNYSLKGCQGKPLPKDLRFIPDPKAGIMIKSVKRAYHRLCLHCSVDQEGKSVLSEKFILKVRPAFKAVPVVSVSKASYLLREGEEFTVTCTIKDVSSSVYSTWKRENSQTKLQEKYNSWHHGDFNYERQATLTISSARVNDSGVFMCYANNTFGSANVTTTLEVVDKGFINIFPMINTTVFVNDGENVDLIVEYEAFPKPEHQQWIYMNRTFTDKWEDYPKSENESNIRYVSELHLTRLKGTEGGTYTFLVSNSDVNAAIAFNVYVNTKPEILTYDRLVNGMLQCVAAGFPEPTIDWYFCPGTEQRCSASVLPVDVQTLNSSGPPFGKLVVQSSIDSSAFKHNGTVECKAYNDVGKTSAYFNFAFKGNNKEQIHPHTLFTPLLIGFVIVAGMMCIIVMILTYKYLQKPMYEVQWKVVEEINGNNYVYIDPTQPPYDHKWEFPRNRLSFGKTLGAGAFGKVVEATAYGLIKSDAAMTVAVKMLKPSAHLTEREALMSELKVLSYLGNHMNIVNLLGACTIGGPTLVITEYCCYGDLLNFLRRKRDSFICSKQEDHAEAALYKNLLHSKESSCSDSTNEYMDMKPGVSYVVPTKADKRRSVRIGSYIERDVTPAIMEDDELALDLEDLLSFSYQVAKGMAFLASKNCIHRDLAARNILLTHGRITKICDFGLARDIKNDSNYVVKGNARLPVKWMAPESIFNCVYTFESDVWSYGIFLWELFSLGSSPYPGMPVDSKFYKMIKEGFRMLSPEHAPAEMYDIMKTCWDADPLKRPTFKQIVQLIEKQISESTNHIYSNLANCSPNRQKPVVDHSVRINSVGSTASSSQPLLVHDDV

[3] = molecular target: T1, Protein kinase C epsilon type (Homo sapiens) (UniProt Q02156); assay: Inhibition of PRKCE at 1 uM
T1 sequence (whole entry): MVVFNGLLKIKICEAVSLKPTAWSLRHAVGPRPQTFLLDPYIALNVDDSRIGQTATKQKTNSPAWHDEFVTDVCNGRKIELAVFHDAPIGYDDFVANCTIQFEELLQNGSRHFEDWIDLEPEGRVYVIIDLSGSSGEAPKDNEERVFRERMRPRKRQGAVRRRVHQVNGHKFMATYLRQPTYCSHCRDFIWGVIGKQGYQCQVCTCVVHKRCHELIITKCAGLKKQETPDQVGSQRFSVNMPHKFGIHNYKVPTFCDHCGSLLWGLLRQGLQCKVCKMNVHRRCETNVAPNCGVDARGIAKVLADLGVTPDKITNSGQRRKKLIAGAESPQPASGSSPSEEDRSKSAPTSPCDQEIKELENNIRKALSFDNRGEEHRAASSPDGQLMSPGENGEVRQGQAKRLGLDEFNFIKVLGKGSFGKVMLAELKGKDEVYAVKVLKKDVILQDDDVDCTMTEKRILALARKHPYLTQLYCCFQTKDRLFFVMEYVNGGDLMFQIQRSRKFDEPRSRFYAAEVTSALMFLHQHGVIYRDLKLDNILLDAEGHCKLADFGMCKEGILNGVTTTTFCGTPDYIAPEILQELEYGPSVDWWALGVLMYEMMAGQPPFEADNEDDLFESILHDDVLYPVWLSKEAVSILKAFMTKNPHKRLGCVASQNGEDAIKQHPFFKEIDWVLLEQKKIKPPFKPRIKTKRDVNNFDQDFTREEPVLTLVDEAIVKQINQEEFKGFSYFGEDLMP

[4] = molecular target: T2, Aurora kinase C (Homo sapiens) (UniProt Q9UQB9); assay: Inhibition of AURKC at 1 uM
T2 sequence (whole entry): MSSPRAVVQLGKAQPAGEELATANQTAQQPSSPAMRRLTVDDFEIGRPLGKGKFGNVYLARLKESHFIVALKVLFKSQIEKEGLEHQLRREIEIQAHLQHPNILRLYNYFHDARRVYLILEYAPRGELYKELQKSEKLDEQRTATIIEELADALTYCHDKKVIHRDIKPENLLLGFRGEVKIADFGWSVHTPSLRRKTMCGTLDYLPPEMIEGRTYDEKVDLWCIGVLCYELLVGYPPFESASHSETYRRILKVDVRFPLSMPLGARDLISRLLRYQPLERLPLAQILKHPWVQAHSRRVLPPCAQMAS
Method in brief: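 Ambit KINOMEscan screen at a single concentration across a 250–400 kinase panel, recorded as percent inhibition. Selectivity was expressed as S(90), the fraction of kinases inhibited >90%.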

[5] = molecular target: T3, Uncharacterized serine/threonine-protein kinase SBK3 (Homo sapiens) (UniProt P0C264); assay: Inhibition of SgK110 at 1 uM
T3 sequence (whole entry): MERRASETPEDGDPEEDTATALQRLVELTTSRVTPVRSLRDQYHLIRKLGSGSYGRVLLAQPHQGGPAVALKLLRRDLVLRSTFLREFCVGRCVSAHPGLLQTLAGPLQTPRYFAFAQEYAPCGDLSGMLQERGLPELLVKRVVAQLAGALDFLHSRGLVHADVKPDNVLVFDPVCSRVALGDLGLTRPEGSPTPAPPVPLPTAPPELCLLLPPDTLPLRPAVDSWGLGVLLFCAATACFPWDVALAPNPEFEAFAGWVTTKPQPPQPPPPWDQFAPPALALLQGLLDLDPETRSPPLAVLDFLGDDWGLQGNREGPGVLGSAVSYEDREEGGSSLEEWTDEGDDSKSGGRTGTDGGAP

[6] = molecular target: T4, Interleukin-1 receptor-associated kinase 3 (Homo sapiens) (UniProt Q9Y616); assay: Inhibition of IRAK3 at 1 uM
T4 sequence (whole entry): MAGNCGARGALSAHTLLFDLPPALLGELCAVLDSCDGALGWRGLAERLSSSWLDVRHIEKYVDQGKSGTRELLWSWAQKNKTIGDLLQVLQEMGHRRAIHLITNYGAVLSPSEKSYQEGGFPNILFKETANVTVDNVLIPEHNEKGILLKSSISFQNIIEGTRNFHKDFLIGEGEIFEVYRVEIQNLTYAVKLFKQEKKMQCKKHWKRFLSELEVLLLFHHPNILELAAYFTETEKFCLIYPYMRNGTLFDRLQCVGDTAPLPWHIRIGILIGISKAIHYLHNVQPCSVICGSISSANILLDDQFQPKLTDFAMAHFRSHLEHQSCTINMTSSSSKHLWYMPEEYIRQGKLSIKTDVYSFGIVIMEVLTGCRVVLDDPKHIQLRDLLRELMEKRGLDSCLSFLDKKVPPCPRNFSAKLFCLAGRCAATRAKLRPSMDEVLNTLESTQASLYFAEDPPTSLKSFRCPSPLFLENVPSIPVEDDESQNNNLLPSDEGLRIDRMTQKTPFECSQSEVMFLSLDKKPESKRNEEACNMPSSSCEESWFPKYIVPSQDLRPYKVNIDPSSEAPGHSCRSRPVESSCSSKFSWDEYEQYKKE
Method in brief: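 Single-concentration screen on the Ambit KINOMEscan platform, run against a panel of 250–400 kinases. Per-kinase inhibition was also summarized as S(90), the fraction of kinases inhibited by more than 90%.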

[7] = molecular target: T5, Serine/threonine-protein kinase 17B (Homo sapiens) (UniProt O94768); assay: Inhibition of DRAK2 at 1 uM
T5 sequence (whole entry): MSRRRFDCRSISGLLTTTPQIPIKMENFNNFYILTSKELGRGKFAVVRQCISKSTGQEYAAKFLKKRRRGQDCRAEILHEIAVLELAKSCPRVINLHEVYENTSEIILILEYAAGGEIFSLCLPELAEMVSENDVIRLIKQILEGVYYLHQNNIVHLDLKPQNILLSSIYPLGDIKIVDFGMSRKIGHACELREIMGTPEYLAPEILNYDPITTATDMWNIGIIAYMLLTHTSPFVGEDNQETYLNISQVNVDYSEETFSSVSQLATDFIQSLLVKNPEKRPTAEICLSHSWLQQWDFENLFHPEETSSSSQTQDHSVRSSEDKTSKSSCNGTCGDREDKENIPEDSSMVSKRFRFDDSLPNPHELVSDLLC

Chain of Mitogen-activated protein kinase 1 (Homo sapiens) (P28482 whole entry): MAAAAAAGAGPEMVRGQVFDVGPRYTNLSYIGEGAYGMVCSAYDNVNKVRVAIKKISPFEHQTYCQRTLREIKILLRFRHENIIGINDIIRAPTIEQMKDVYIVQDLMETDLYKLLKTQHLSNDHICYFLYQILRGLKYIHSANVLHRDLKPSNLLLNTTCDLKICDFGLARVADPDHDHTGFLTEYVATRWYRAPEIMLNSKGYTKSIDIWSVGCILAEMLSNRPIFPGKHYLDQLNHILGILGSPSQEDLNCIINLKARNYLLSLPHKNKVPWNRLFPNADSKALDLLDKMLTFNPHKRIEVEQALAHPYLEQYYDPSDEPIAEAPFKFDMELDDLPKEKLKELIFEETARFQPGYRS

Compound | inhibition [1] [%] | inhibition [2] [%] | inhibition [3] [%] | inhibition [4] [%] | inhibition [5] [%] | inhibition [6] [%] | inhibition [7] [%]
CN1CCN(c2ccc(-c3cnc4c(c3)N(Cc3cc(F)ccc3F)CCN4)cn2)CC1 | < 50 | 75 | < 50 | < 50 | < 50 | < 50 | < 50
O=C(c1ccc(-c2cnc3c(c2)N(Cc2cc(Cl)ccc2C(F)(F)F)CCN3)cc1)N1CCC(N2CCCC2)CC1 | < 50 | – | – | 96.9 | – | < 50 | –
O=C(c1ccc(-c2cnc3c(c2)N(Cc2cc(Cl)ccc2C(F)(F)F)CCN3)cc1)N1CCCCC1 | < 50 | – | – | < 50 | – | < 50 | –
CN1CCN(c2ccc(-c3cnc4c(c3)N(Cc3c(F)ccc(F)c3Cl)CCN4)cn2)CC1 | < 50 | 73 | < 50 | < 50 | < 50 | < 50 | < 50
COC1CCN(C(=O)c2ccc(-c3cnc4c(c3)N(Cc3cc(Cl)ccc3C(F)(F)F)CCN4)cc2)CC1 | < 50 | – | – | 79.5 | – | < 50 | –
O=C(O)c1ccc(-c2cnc3c(c2)N(Cc2cc(Cl)ccc2C(F)(F)F)CCN3)cc1 | < 50 | – | – | < 50 | – | < 50 | –
CC(=O)N1CCN(c2cc(-c3cnc4c(c3)N(Cc3cc(Cl)ccc3C(F)(F)F)CCN4)ccn2)CC1 | < 50 | 90 | < 50 | 89 | 71 | < 50 | < 50
FC(F)(F)c1ccc(Cl)cc1CN1CCNc2ncc(-c3ccnc(N4CCNCC4)c3)cc21 | < 50 | 99 | < 50 | 92 | 96 | 74 | < 50
CN1CCN(c2ccc(-c3cnc4c(c3)N(Cc3cc(Cl)ccc3C(F)(F)F)CCN4)cn2)CC1 | < 50 | 80 | < 50 | < 50 | < 50 | < 50 | < 50
CN1CCN(c2ccc(-c3cnc4c(c3)N(Cc3cc(Cl)ccc3Cl)CCN4)cn2)CC1 | < 50 | 98 | < 50 | < 50 | < 50 | < 50 | < 50
